Results taken from ChEMBL document CHEMBL4184147, “Polyphenolic Phytochemicals in Cancer Prevention and Therapy: Bioavailability versus Bioefficacy” (J Med Chem, 2017).

Key:
NCI-H460 [1] = assay: Cytotoxicity against human NCI-H460 cells assessed as decrease in cell viability after 48 hrs by MTT assay; format: functional, cell-based; conditions: NCI-H460, 48 h
Lipid bilayer = assay: Induction of DOPC/n-decane bilayer property changes assessed as concentration required to double gramicidin-induced quencher influx rate by […]
T47D [2] = assay: Cytotoxicity against human T47D cells assessed as decrease in cell viability after 48 hrs by trypan blue exclusion and LDH release
T47D [3] = assay: Cytotoxicity against human T47D cells assessed as cell viability at 41 uM after 48 hrs by MTT assay; format: functional; conditions: read-out: Activity
BXPC-3 [4] = assay: Cytotoxicity against human BxPC3 cells assessed as decrease in cell viability after 48 hrs by MTT assay; format: functional, cell-based; conditions: BXPC-3, 48 h
U-87 MG [5] = assay: Cytotoxicity against human U87 cells assessed as cell viability at 41 uM after 48 hrs by MTT assay; format: functional, U-87MG ATCC; conditions: read-out: Activity
MDA-MB-231 [6] = assay: Cytotoxicity against human MDA-MB-231 cells assessed as cell viability at 41 uM after 48 hrs by MTT assay; format: functional; conditions: MDA-MB-231, 48 h, read-out: Activity
NCI-H460 [7] = assay: Cytotoxicity against human NCI-H460 cells assessed as cell viability at 41 uM after 48 hrs by MTT assay; format: functional; conditions: NCI-H460, 48 h, read-out: Activity
HT-29 [8] = assay: Cytotoxicity against human HT-29 cells assessed as cell viability at 41 uM after 48 hrs by MTT assay; format: functional; conditions: HT-29, 48 h, read-out: Activity
PANC-1 [9] = assay: Cytotoxicity against human PANC1 cells assessed as cell viability at 41 uM after 48 hrs by MTT assay; format: functional; conditions: PANC-1, 48 h, read-out: Activity
LN-229 [10] = assay: Cytotoxicity against human LN229 cells assessed as cell viability at 41 uM after 48 hrs by MTT assay; format: functional; conditions: LN-229, 48 h, read-out: Activity
HT-29 [11] = assay: Cytotoxicity against human HT-29 cells assessed as decrease in cell viability after 48 hrs by trypan blue exclusion and LDH release; conditions: HT-29, 48 h
[12] = Plasma concentration in mouse at 100 mg/kg, po at 60 mins by LC-MS/MS method; format: ADME, organism-based
In short: (§1)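 For IV dosing, compound dissolved in DMSO:ethanol (2:1), total volume no more than 30 μL. For oral dosing, compound given in a self-microemulsifying delivery system (60% surfactant, emulsifier OP:Cremophor EL 1:1; 30% PEG 400; 10% ethyl oleate), total volume no more than 100 μL. Plasma levels measured by previously described methods.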

Mus musculus [13] = assay: Tmax in mouse at 100 mg/kg, po by HPLC method; format: ADME, organism-based; conditions: in vivo
In short: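 Given orally in a self-microemulsifying delivery system (60% surfactant, emulsifier OP:Cremophor EL 1:1; 30% PEG 400 cosurfactant; 10% ethyl oleate oil), total volume no more than 100 μL. Plasma levels measured by previously described methods.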

BXPC-3 [14] = assay: Cytotoxicity against human BxPC3 cells assessed as cell viability at 41 uM after 48 hrs by MTT assay; format: functional; conditions: BXPC-3, 48 h, read-out: Activity
MDA-MB-231 [15] = assay: Cytotoxicity against human MDA-MB-231 cells assessed as decrease in cell viability after 48 hrs by trypan blue exclusion and LDH release; conditions: MDA-MB-231, 48 h
[16] = Cytotoxicity against human MML1 cells assessed as cell viability at 41 uM after 48 hrs by MTT assay; format: functional; conditions: read-out: Activity
[17] = Plasma concentration in mouse at 10 mg/kg, iv at 60 mins by LC-MS/MS method; format: ADME, organism-based; in short: as §1
PANC-1 [18] = assay: Cytotoxicity against human PANC1 cells assessed as decrease in cell viability after 48 hrs by MTT assay; format: functional, cell-based; conditions: PANC-1, 48 h
[19] = Cytotoxicity against human MML1 cells assessed as decrease in cell viability after 48 hrs by MTT assay; format: functional, cell-based
[20] = Cmax in mouse at 10 mg/kg, iv by LC-MS/MS method; format: ADME, organism-based; set-up: dose 10 mg/kg, route intravenous; conditions: in vivo
In short: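 Mouse iv dosing used polyphenol dissolved in DMSO:ethanol (2:1), with total injected volume never above 30 μL. Plasma levels were measured by previously described methods.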

SK-MEL-2 [21] = assay: Cytotoxicity against human SK-MEL-2 cells assessed as decrease in cell viability after 48 hrs by MTT assay; format: functional, cell-based; conditions: SK-MEL-2, 48 h
SK-MEL-2 [22] = assay: Cytotoxicity against human SK-MEL-2 cells assessed as cell viability at 41 uM after 48 hrs by MTT assay; format: functional; conditions: SK-MEL-2, 48 h, read-out: Activity
U-87 MG [23] = assay: Cytotoxicity against human U87 cells assessed as decrease in cell viability after 48 hrs by trypan blue exclusion and LDH release
Mus musculus [24] = assay: Cmax in mouse at 100 mg/kg, po by HPLC method; format: ADME, organism-based; set-up: dose 100 mg/kg, route oral; conditions: in vivo
In short: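 For oral dosing, polyphenol was dissolved in a self-microemulsifying delivery system: 60% surfactant (emulsifier OP:Cremophor EL 1:1), 30% cosurfactant (PEG 400) and 10% oil (ethyl oleate). Total volume given was never above 100 μL. Plasma levels were quantified by previously described methods.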

LN-229 [25] = assay: Cytotoxicity against human LN229 cells assessed as decrease in cell viability after 48 hrs by trypan blue exclusion and LDH release; conditions: LN-229, 48 h
COLO 201 [26] = assay: Cytotoxicity against human COLO201 cells assessed as cell viability at 41 uM after 48 hrs by MTT assay; format: functional; conditions: COLO 201, 48 h, read-out: Activity
COLO 201 [27] = assay: Cytotoxicity against human COLO201 cells assessed as decrease in cell viability after 48 hrs by trypan blue exclusion and LDH release; conditions: COLO 201, 48 h
A549 [28] = assay: Cytotoxicity against human A549 cells assessed as decrease in cell viability after 48 hrs by trypan blue exclusion and LDH release; conditions: A549, 48 h
A549 [29] = assay: Cytotoxicity against human A549 cells assessed as cell viability at 41 uM after 48 hrs by MTT assay; format: functional; conditions: A549, 48 h, read-out: Activity

Activity (Lipid bilayer): 8.6 µM
concentration at 1 h [12]: < 1 µM
Tmax (Mus musculus [13]): 15 min
concentration at 1 h [17]: < 1 µM
Cmax [20]: 81 µM
Cmax (Mus musculus [24]): 27 µM
Structure (SMILES): COc1cc(/C=C/C(=O)CC(=O)/C=C/c2ccc(O)c(OC)c2)ccc1O [CURCUMIN]
IC50 (NCI-H460 [1]): 15 µM
IC50 (T47D [2]): 19 µM
viability at 41 µM (T47D [3]): 88%
IC50 (BXPC-3 [4]): 29 µM
viability at 41 µM (U-87 MG [5]): 92%
viability at 41 µM (MDA-MB-231 [6]): 90%
viability at 41 µM (NCI-H460 [7]): 95%
viability at 41 µM (HT-29 [8]): 83%
viability at 41 µM (PANC-1 [9]): 99%
viability at 41 µM (LN-229 [10]): 91%
IC50 (HT-29 [11]): 14 µM
viability at 41 µM (BXPC-3 [14]): 102%
IC50 (MDA-MB-231 [15]): 12 µM
viability at 41 µM [16]: 105%
IC50 (PANC-1 [18]): 53 µM
IC50 [19]: 19 µM
IC50 (SK-MEL-2 [21]): 36 µM
viability at 41 µM (SK-MEL-2 [22]): 97%
IC50 (U-87 MG [23]): 16 µM
IC50 (LN-229 [25]): 15 µM
viability at 41 µM (COLO 201 [26]): 81%
IC50 (COLO 201 [27]): 18 µM
IC50 (A549 [28]): 18 µM
viability at 41 µM (A549 [29]): 96%
